ChEMBL document CHEMBL1158343, “Synthesis, antimicrobial and antiviral evaluation of substituted imidazole derivatives” (Eur J Med Chem, 2009)
Converted amounts (≈) assume the structure as drawn.

How the values were obtained:
[1] = tested on: Aspergillus niger; assay: Antimicrobial activity against Aspergillus niger after 7 days by tube dilution method; type: functional; details: 168 h
Method in brief: (§1)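 Tube dilution in DMSO (stock 100 mg/ml) with serial dilutions; incubation 37 °C for 48 h for C. albicans (other organisms' times truncated in text). MIC read as lowest concentration inhibiting visible growth. Norfloxacin (bacteria) and fluconazole (fungi) as reference drugs.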

[2] = tested on: Bacillus subtilis; assay: Antimicrobial activity against Bacillus subtilis after 24 hrs by tube dilution method; type: functional; method in brief: as §1
[3] = tested on: Candida albicans; assay: Antimicrobial activity against Candida albicans after 48 hrs by tube dilution method; type: functional; method in brief: as §1
[4] = tested on: Staphylococcus aureus; assay: Antimicrobial activity against Staphylococcus aureus after 24 hrs by tube dilution method; type: functional; method in brief: as §1
[5] = tested on: Escherichia coli; assay: Antimicrobial activity against Escherichia coli after 24 hrs by tube dilution method; type: functional; method in brief: as §1
[6] = tested on: Vesicular stomatitis virus; assay: Antiviral activity against VSV infected in human HeLa cells assessed as reduction in virus-induced cytopathogenicity after 3 days; type: functional, organism-based; details: 72 h
[7] = tested on: Vesicular stomatitis virus; assay: Antiviral activity against VSV infected in human HEL cells assessed as reduction in virus-induced cytopathogenicity after 3 days; type: functional, organism-based; details: 72 h
[8] = Cytotoxicity against african green monkey Vero cells assessed as alteration in cell morphology; type: cell-based; details: chlorocebus sabaeus
Method in brief: (§2)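 Uninfected cell cultures tested in parallel with the CPE-reduction antiviral assay; cells grown to confluency, then serial compound dilutions added and incubated at 37 °C (3 days in the parallel antiviral set-up). Read-out is microscopic examination of morphology; value is the minimum cytotoxic concentration, the lowest causing a microscopically detectable alteration of normal cell morphology.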

[9] = tested on: Punta Toro virus; assay: Antiviral activity against Punta Toro virus infected in african green monkey Vero cells assessed as reduction in virus-induced cytopathogenicity after 3 days; type: functional, organism-based; details: 72 h
[10] = tested on: Sindbis virus; assay: Antiviral activity against Sindbis virus infected in african green monkey Vero cells assessed as reduction in virus-induced cytopathogenicity after 3 days; type: functional, organism-based; details: 72 h
[11] = tested on: Coxsackievirus B4; assay: Antiviral activity against Coxsackievirus B4 infected in human HeLa cells assessed as reduction in virus-induced cytopathogenicity after 3 days; type: functional, organism-based; details: Enterovirus B, 72 h
[12] = Cytotoxicity against human HeLa cells assessed as alteration in cell morphology; type: cell-based; method in brief: as §2
[13] = Cytotoxicity against human HEL cells assessed as alteration in cell morphology; type: cell-based; method in brief: as §2
[14] = tested on: Human alphaherpesvirus 2; assay: Antiviral activity against HSV2 G infected in human HEL cells assessed as reduction in virus-induced cytopathogenicity after 3 days; type: functional, organism-based; details: Human alphaherpesvirus 2, strain G, 72 h
[15] = tested on: Human respirovirus 3; assay: Antiviral activity against Parainfluenza-3 virus infected in african green monkey Vero cells assessed as reduction in virus-induced cytopathogenicity after 3 days; type: functional, organism-based; details: Human respirovirus 3, Vero, 72 h
[16] = tested on: Mammalian orthoreovirus 1; assay: Antiviral activity against Reovirus 1 infected in african green monkey Vero cells assessed as reduction in virus-induced cytopathogenicity after 3 days; type: functional, organism-based; details: Mammalian orthoreovirus 1, Vero, 72 h
[17] = tested on: Respiratory syncytial virus; assay: Antiviral activity against RSV infected in human HeLa cells assessed as reduction in virus-induced cytopathogenicity after 3 days; type: functional, organism-based; details: 72 h
[18] = tested on: Human alphaherpesvirus 1; assay: Antiviral activity against HSV1 KOS infected in human HEL cells assessed as reduction in virus-induced cytopathogenicity after 3 days; type: functional, organism-based; details: Human alphaherpesvirus 1, KOS, 72 h
[19] = tested on: Human alphaherpesvirus 1; assay: Antiviral activity against thymidine kinase-deficient acyclovir-resistant HSV1 KOS infected in human HEL cells assessed as reduction in virus-induced cytopathogenicity after 3 days; type: functional, organism-based; details: Human alphaherpesvirus 1, KOS, 72 h
[20] = tested on: Coxsackievirus B4; assay: Antiviral activity against Coxsackievirus B4 infected in african green monkey Vero cells assessed as reduction in virus-induced cytopathogenicity after 3 days; type: functional, organism-based; details: Enterovirus B, 72 h

Molecule `Clc1ccccc1-c1ncc[nH]1` has an MFC [1] of 280 µM (≈ 50 µg/mL), an MIC [1] of 35 µM (≈ 6.25 µg/mL) and an MBC [2] of 561 µM (≈ 100 µg/mL). It also gave an MIC [2] of 702 µM (≈ 125 µg/mL), an MFC [3] of 561 µM (≈ 100 µg/mL) and an MIC [3] of 702 µM (≈ 125 µg/mL). It also gave an MBC [4] of 561 µM (≈ 100 µg/mL), an MIC [4] of 35 µM (≈ 6.25 µg/mL) and an MBC [5] of 561 µM (≈ 100 µg/mL). The MIC [5] was 702 µM (≈ 125 µg/mL).

Work on `O=[N+]([O-])c1ccc(-c2ncc[nH]2)cc1` yielded an MFC [1] of 264 µM (≈ 49.9 µg/mL), an MIC [1] of 33 µM (≈ 6.24 µg/mL) and an MBC [2] of 132 µM (≈ 25 µg/mL). It also gave an MIC [2] of 16 µM (≈ 3.03 µg/mL), an MFC [3] of 264 µM (≈ 49.9 µg/mL) and an MIC [3] of 33 µM (≈ 6.24 µg/mL). The MBC [4] was 33 µM (≈ 6.24 µg/mL), the MIC [4] was 4 µM (≈ 0.757 µg/mL) and the MBC [5] was 33 µM (≈ 6.24 µg/mL). The MIC [5] was 4 µM (≈ 0.757 µg/mL).

Work on `O=C(c1ccc([N+](=O)[O-])cc1)n1ccnc1-c1cccc([N+](=O)[O-])c1` yielded an EC50 [6] greater than 100 µg/mL, an EC50 [7] greater than 100 µg/mL and an MCC [8] greater than 100 µg/mL. It also gave an EC50 [9] of 100 µg/mL (≈ 296 µM), an MFC [1] of 73 µM (≈ 24.7 µg/mL) and an MIC [1] of 9 µM (≈ 3.04 µg/mL). It also gave an MBC [2] of 295 µM (≈ 99.8 µg/mL), an MIC [2] of 36 µM (≈ 12.2 µg/mL) and an EC50 [10] greater than 100 µg/mL. For the same molecule, the EC50 [11] was greater than 100 µg/mL, the MCC [12] was greater than 100 µg/mL and the MFC [3] was 295 µM (≈ 99.8 µg/mL). The MIC [3] was 18 µM (≈ 6.09 µg/mL), the MCC [13] was greater than 100 µg/mL and the EC50 [14] was greater than 100 µg/mL. It also gave an EC50 [15] greater than 100 µg/mL, an EC50 [16] greater than 100 µg/mL and an EC50 [17] greater than 100 µg/mL. The MBC [4] was 147 µM (≈ 49.7 µg/mL), the MIC [4] was 18 µM (≈ 6.09 µg/mL) and the EC50 [18] was greater than 100 µg/mL. The MBC [5] was 36 µM (≈ 12.2 µg/mL), the MIC [5] was 9 µM (≈ 3.04 µg/mL) and the EC50 [19] was greater than 100 µg/mL. For the same molecule, the EC50 [20] was greater than 100 µg/mL.

`COc1ccc(-c2ncc[nH]2)cc1` gave an MFC [1] of 526 µM (≈ 91.6 µg/mL), an MIC [1] of 65 µM (≈ 11.3 µg/mL) and an MBC [2] of 32 µM (≈ 5.57 µg/mL). For the same molecule, the MIC [2] was 4 µM (≈ 0.697 µg/mL), the MFC [3] was 526 µM (≈ 91.6 µg/mL) and the MIC [3] was 65 µM (≈ 11.3 µg/mL). For the same molecule, the MBC [4] was 32 µM (≈ 5.57 µg/mL), the MIC [4] was 4 µM (≈ 0.697 µg/mL) and the MBC [5] was 263 µM (≈ 45.8 µg/mL). It also gave an MIC [5] of 32 µM (≈ 5.57 µg/mL).

`c1ccc(-c2ncc[nH]2)cc1` [2-PHENYLIMIDAZOLE] showed an MFC [1] of 694 µM (≈ 100 µg/mL), an MIC [1] of 86 µM (≈ 12.4 µg/mL) and an MBC [2] of 43 µM (≈ 6.2 µg/mL). For the same molecule, the MIC [2] was 5 µM (≈ 0.721 µg/mL), the MFC [3] was 347 µM (≈ 50 µg/mL) and the MIC [3] was 43 µM (≈ 6.2 µg/mL). It also gave an MBC [4] of 43 µM (≈ 6.2 µg/mL), an MIC [4] of 5 µM (≈ 0.721 µg/mL) and an MBC [5] of 43 µM (≈ 6.2 µg/mL). For the same molecule, the MIC [5] was 5 µM (≈ 0.721 µg/mL).

With `Nc1ncnc2c1ncn2C[C@H](O)CO` [(S)-DHPA] the EC50 [6] was greater than 250 µg/mL, the MCC [8] was greater than 250 µg/mL and the EC50 [9] was greater than 250 µg/mL. The EC50 [10] was greater than 250 µg/mL, the EC50 [11] was greater than 250 µg/mL and the MCC [12] was greater than 250 µg/mL. For the same molecule, the EC50 [15] was greater than 250 µg/mL, the EC50 [16] was greater than 250 µg/mL and the EC50 [17] was greater than 250 µg/mL. For the same molecule, the EC50 [20] was greater than 250 µg/mL.

`O=c1[nH]c(=O)n([C@H]2C[C@H](O)[C@@H](CO)O2)cc1/C=C/Br` [BRIVUDINE] showed an EC50 [7] greater than 250 µg/mL, an MCC [13] greater than 250 µg/mL and an EC50 [14] of 29 µg/mL (≈ 87.1 µM). For the same molecule, the EC50 [18] was 0.04 µg/mL (≈ 0.12 µM) and the EC50 [19] was 96 µg/mL (≈ 288 µM).

`Nc1ccn(C[C@@H](CO)OCP(=O)(O)O)c(=O)n1.O.O` [CIDOFOVIR] gave an EC50 [7] greater than 250 µg/mL, an MCC [13] greater than 250 µg/mL and an EC50 [14] of 2 µg/mL. For the same molecule, the EC50 [19] was 2 µg/mL.

Molecule `OC(Cn1cncn1)(Cn1cncn1)c1ccc(F)cc1F` [FLUCONAZOLE] has an MFC [1] of 40 µM (≈ 12.3 µg/mL), an MIC [1] of 1 µM (≈ 0.306 µg/mL) and an MFC [3] of 40 µM (≈ 12.3 µg/mL). It also gave an MIC [3] of 1 µM (≈ 0.306 µg/mL).

`Nc1nc2c(ncn2COC(CO)CO)c(=O)[nH]1` [GANCICLOVIR] showed an EC50 [7] greater than 100 µg/mL, an MCC [13] greater than 100 µg/mL and an EC50 [14] of 0.06 µg/mL (≈ 0.235 µM). It also gave an EC50 [18] of 0.06 µg/mL (≈ 0.235 µM) and an EC50 [19] of 1 µg/mL (≈ 3.92 µM).

For `CCn1cc(C(=O)O)c(=O)c2cc(F)c(N3CCNCC3)cc21` [NORFLOXACIN], the MBC [2] was 19 µM (≈ 6.07 µg/mL), the MIC [2] was 2 µM (≈ 0.639 µg/mL) and the MBC [4] was 19 µM (≈ 6.07 µg/mL). For the same molecule, the MIC [4] was 2 µM (≈ 0.639 µg/mL), the MBC [5] was 19 µM (≈ 6.07 µg/mL) and the MIC [5] was 2 µM (≈ 0.639 µg/mL).

For `NC(=O)c1ncn([C@@H]2O[C@H](CO)[C@@H](O)[C@H]2O)n1` [RIBAVIRIN], the MCC [8] was greater than 250 µg/mL, the EC50 [10] was greater than 250 µg/mL and the MCC [12] was greater than 250 µg/mL. For the same molecule, the MCC [13] was greater than 250 µg/mL, the EC50 [14] was greater than 250 µg/mL and the EC50 [16] was greater than 250 µg/mL. For the same molecule, the EC50 [18] was greater than 250 µg/mL, the EC50 [19] was greater than 250 µg/mL and the EC50 [20] was greater than 250 µg/mL.
